High-throughput results (PubChem BioAssay)
Most compounds without a hit are left out; they make up all but 1.8% or so of the library.
CAL PDZ FP-1: human CAL PDZ-peptide interaction inhibition. actives 0.02% (n = 330,000). AID 504414. inhibition, % at 20 µM. purified CAL PDZ, TMR-peptide fluorescence polarization, 1 h. Q9HD26;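 active = highest replicate inhibition of at least 40%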;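 note: plate controls were DMSO neutral control wells for no effect and unlabeled competitor peptide control wells for full effect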
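System: purified tagged CAL PDZ domain construct (CerCALP). Schedule: 1 h incubation at room temperature before polarization reading. Medium: 25 mM sodium phosphate pH 7.4, 150 mM NaCl, TCEP, IgG, Thesit. Read-out: percent inhibition from loss of millipolarization. Measured by: FP readout, S and P plane fluorescence. Probe or stimulus: fluorescent TMR peptide probe.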
ARNT-TACC3 inh: ARNT/TACC3 interaction disruption; Q9Y6A5; AlphaScreen His-ARNT PAS-B/GST-TACC3 binding, luminescence; TACC3 fragment carries E629A point mutation; inhibition, % at 9.99 µM; actives 0.66% (n = 390,000);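 active = mean inhibition of replicates at least 50% and at least half of replicates each reaching 50%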;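 note: 0% = complete ARNT plus TACC3 wells and 100% = ARNT alone without TACC3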
CAL PDZ FP-2: inhibitors of human CAL PDZ peptide binding; Q9HD26; actives 0.92% (n = 300,000); purified CAL PDZ, TMR-peptide fluorescence polarization, 1 h; inhibition, % at 24.9 µM;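 active = mean inhibition of at least 30% with at least half of replicates also reaching 30%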;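 note: 0% = DMSO neutral control and 100% = excess unlabeled competitor peptide PRC23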
Tn6 DDE FP: inhibitors of Tn6 peptide binding to human fibrin DD(E); P02675; Fibrin DD(E) TRITC-Tn6 fluorescence polarization displacement; inhibition, % at 8.3 µM; actives 0.21% (n = 370,000);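 active = inhibition above a per-campaign cutoff: mean of compounds within control limits plus 3 SD, cut at about 15% in these data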;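 note: 0% = median of all compound wells on the plate and 100% = blocking peptide control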
Target sequence (P02675 whole entry, looked up): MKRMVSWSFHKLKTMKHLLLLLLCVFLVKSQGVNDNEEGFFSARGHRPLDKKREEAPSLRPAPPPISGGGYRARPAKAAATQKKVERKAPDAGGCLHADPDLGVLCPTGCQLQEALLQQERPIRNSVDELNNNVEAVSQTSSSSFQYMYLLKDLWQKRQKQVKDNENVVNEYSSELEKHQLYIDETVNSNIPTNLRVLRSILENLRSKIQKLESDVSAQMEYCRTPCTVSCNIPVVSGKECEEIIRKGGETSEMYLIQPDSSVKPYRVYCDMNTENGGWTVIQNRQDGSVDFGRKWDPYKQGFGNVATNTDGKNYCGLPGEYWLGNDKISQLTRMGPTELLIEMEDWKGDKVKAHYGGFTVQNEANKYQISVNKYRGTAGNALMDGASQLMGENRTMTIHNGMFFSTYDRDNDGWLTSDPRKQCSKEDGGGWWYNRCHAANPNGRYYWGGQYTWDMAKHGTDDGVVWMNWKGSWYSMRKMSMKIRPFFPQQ
Tn7 DDE FP: DD(E)-Tn7 binding inhibition, primary FP screen; P02675; FP displacement of FITC-Tn7 peptide from fibrin DD(E); 0% = median of compound wells per plate; inhibition, % at 8.3 µM; actives 0.13% (n = 370,000);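 active = inhibition above the mean of compounds falling within the control limits plus 3 SD of them, cut at about 14% in these data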;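 note: 0% = plate median of compound wells and 100% = 10 µM Aha-Tn7 peptide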
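Test system – human fibrin DD(E) · Times – 10 min preincubation, 3 h with tracer, room temperature · Detection – fluorescence polarization of the labelled Tn7 tracer · Measure – percent inhibition normalized to high-control wells · Benchmarks – high control wells with 10 µM unlabelled Aha-Tn7 peptide (full inhibition) · Repeats – singlicate testing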
GRK2 aptamer HTS: blocks RNA aptamer binding to human GRK2. actives 0.59% (n = 330,000). AID 488847. inhibition of aptamer binding, % at 10 µM. bead flow cytometry, FAM-aptamer displacement from GRK2;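 active = inhibition of aptamer binding above 40%, roughly 3 SD of noise, on plates passing a quality check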;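 note: median bead fluorescence of bound FAM aptamer so fluorescent compounds give negative values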
* = called active by the depositor; u = inconclusive; x = not tested or not shown; + = active, no number.

SMILES	CAL PDZ FP-1	ARNT-TACC3 inh	CAL PDZ FP-2	Tn6 DDE FP	Tn7 DDE FP	GRK2 aptamer HTS
Cc1ccccc1S(=O)(=O)NCC[C@@H]1CC[C@@H](NC(=O)C2CC2)[C@@H](CO)O1	x	-30	x	x	x	x
NC(=O)CC(NC(=O)Cc1ccc(Cl)cc1)c1ccc(NC2CCCCC2)c([N+](=O)[O-])c1 (stereo not given)	-3	-1	7	0	8	2
CNC[C@@H]1OCCCC[C@@H](C)Oc2ccc(NC(=O)NC(C)C)cc2C(=O)N([C@H](C)CO)C[C@@H]1C	x	-8	x	x	x	x
O=C(/C=C/c1ccco1)N1CCN(S(=O)(=O)c2ccccc2)CC1	-2	3	u	-7	-3	78*
O=C(Nc1ccc(F)cc1)c1nc[nH]c1C(=O)O	0	54*	28	6	-6	0
Cn1cc([N+](=O)[O-])c(C(=O)NCc2ccccc2)n1	0	-6	30*	-9	-5	0
CCN1C(=O)C(=O)N(CC(=O)c2[nH]c(C)c(C(C)=O)c2C)C1=O	-2	3	-8	1	0	0
N#Cc1cccc2c1-c1ccccc1/C2=N/NC(N)=S	0	13	56*	x	x	0
O=C(Nc1cc(S(=O)(=O)N2CCOCC2)ccc1Cl)c1cc2ccccc2o1	-2	6	-1	-2	-6	1
O=C(CSc1ccccn1)N/N=C/c1cc([N+](=O)[O-])ccc1O	-1	76*	1	-1	4	0
COc1cccc(CNc2nc3ccccc3n2C)c1O	18	-2	44*	-4	-1	2
C[C@@H]1CN([C@@H](C)CO)C(=O)c2cc(N(C)C)ccc2O[C@@H](C)CCCCO[C@@H]1CN(C)Cc1ccccc1	x	16	x	x	x	x
COCCNC(=O)c1cn(CCOC)c(=O)c2c1c1ccccc1n2C	-2	-7	49*	-2	-1	9
O=C(O)c1ccc(/C=N/NC(=O)c2cc3ccccc3cc2O)cc1	-1	8	46*	1	-2	1
Oc1c(N=Nc2ccccn2)ccc2ccccc12	0	64*	-2	2	-4	6
CN(CC(=O)Nc1ccc(Cl)cc1)S(=O)(=O)c1ccc2c(c1)n(C)c(=O)c(=O)n2C	-1	-2	+	3	-2	3
CCCNC(=O)[C@H]1[C@H](CO)[C@H]2Cn3c(ccc(C4=CCCC4)c3=O)[C@H]2N1CCC(F)(F)F	x	18	x	x	x	x
CCCCn1c(SCC(=O)N(C)C2CCS(=O)(=O)C2)nc2cc(S(N)(=O)=O)ccc21 (stereo not given)	0	-2	53*	-1	1	2
C[c-]1[c-](C)[c-](C)[c-](C)[c-]1C.[Fe].c1cc2nccc(N3CCCC3)[c-]2c1 (stereo not given)	0	62*	3	-1	-1	33
CCOC(=O)C1(Cc2ccccc2C)CCCN(C(=O)c2ccc(C(C)=O)s2)C1 (stereo not given)	x	x	x	-10	-3	x
Nc1nc(Sc2ccc([N+](=O)[O-])c3nonc23)c2[nH]cnc2n1	0	22*	-6	3	7	x
Cc1cccc(NC(=O)c2ccc([N+](=O)[O-])s2)c1C	-2	1	47*	4	-8	4
COc1ccc(-c2csc(NC(=O)c3ccccc3NS(=O)(=O)c3ccc(F)c(F)c3)n2)cc1	0	2	42*	-5	7	11
COCCCNC(=S)N/N=C/c1ccc(OC)c(Br)c1	-1	4	54*	-7	0	0
Cc1ccc(S(=O)(=O)N(C)C(C)CCc2ccco2)cc1 (stereo not given)	-1	-4	+	-1	-2	0
SMILES	CAL PDZ FP-1	ARNT-TACC3 inh	CAL PDZ FP-2	Tn6 DDE FP	Tn7 DDE FP	GRK2 aptamer HTS
C=CCOc1ccc(/C=C/C(=O)OCC(=O)N2CCN(S(=O)(=O)c3ccc(C)cc3C)CC2)cc1	0	x	47*	-1	-3	x
O=C(/C=C/c1ccc(O)c([N+](=O)[O-])c1)c1ccc2ccccc2c1	2	0	-6	7	6	1
Cc1ccccc1-c1ccc2c(c1)[C@@H]1C[C@H](N(C)C(=O)c3ccco3)[C@H]([C@H](C)O)CN1CC2	x	x	x	0	-4	x
O=C(NCc1cccs1)c1cc(-c2ccccc2)on1	-3	-7	-2	3	-3	0
COc1ccc(CC(=O)N/N=C(\C)CC(=O)Nc2ccc3c(c2)OCCO3)cc1OC	-3	6	44*	4	0	0
Cc1cc2oc(=O)cc(CN3CCOCC3)c2cc1C(C)C	-1	x	62*	9	9	1
COC(=O)c1ccccc1NC(=S)N1CCN(C2CCCCC2)CC1	-1	2	61*	6	9	0
COc1ccc(CNC(=O)C[C@@H]2C[C@H]3c4cc(NS(C)(=O)=O)ccc4O[C@H]3[C@@H](CO)O2)cc1	x	-6	x	x	x	x
Fc1ccc(NC(=S)Nc2ccc3nccnc3c2)cc1	-3	64*	-6	-1	1	0
C/C(=N\O)C1CC(CC(=O)O)C1(C)C (stereo not given)	8	-14	43*	6	5	2
CCCNC(=O)N(C)C[C@H]1Oc2ncc(-c3ccc(C(=O)N(C)C)cc3)cc2C(=O)N([C@H](C)CO)C[C@H]1C	x	4	x	x	x	x
CO[C@@H]1CN(C)C(=O)c2ccc(NC(=O)C3CCCC3)cc2OC[C@H](C)N(S(C)(=O)=O)C[C@H]1C	x	-3	x	x	x	x
CCN1C(=O)CC(N2CCOCC2)C1=O (stereo not given)	0	0	-12	4	-2	0
CCOC(=O)N1CCN(C(=O)C2CCN(C(=O)c3ccc([N+](=O)[O-])cc3)CC2)CC1	0	-2	77*	10	8	0
COc1ccc(NC(=O)c2c(NC(=O)CNCc3ccco3)sc3c2CCC3)cc1	x	-9	-2	3	0	0
Cc1[nH]c(=O)[nH]c(=O)c1/C=N/NC(=O)CCNC(=O)OC(C)(C)C	0	12	2	2	-10	0
Cc1ccc(NNC(=O)c2cc(C(C)(C)C)nn2Cc2ccccc2)cc1	0	-2	-8	5	-3	0
CCOC(=O)c1cc([N+](=O)[O-])sc1N	-1	-1	62*	5	1	0
O=C(Nc1cccc(NC(=O)c2cccc(Cl)c2)c1)c1cccnc1	-3	x	35*	0	5	0
C=CCC(C#Cc1ccccc1)N(C)C (stereo not given)	-1	3	87*	-3	-4	0
Cc1ccccc1C(=O)NC(CC(C)C)C(=O)N1CCN(c2ccccc2)CC1 (stereo not given)	-1	4	35*	-2	-2	2
